Reference: ChEMBL document CHEMBL2034908, “Isoxazolo(aza)naphthoquinones: a new class of cytotoxic Hsp90 inhibitors” (Eur J Med Chem, 2012)
Activity calls are given as the source filed them. The rule behind the calls is not given here.

Experiments:
NCI-H460 [1] = assay: Cytotoxicity against human NCI-H460 cells after 72 hrs; type: functional, cell-based; conditions: NCI-H460, 72 h
Outline: (§1)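 Compounds were dissolved fresh in DMSO and diluted in culture medium. Cells were exposed for 72 h at 37 °C in medium with 10% heat-inactivated FBS under 5% CO2. IC50 reported ± SD. STO cells were grown in 50/50 DMEM-Ham's F12 with 10% FBS and 2 mM L-Gln.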

A-431 [2] = assay: Cytotoxicity against human A431 cells after 72 hrs; type: functional, cell-based; conditions: A-431, 72 h
[3] = Binding affinity to Hsp90 after 4 hrs by GM-FITC based fluorescence polarization assay
Outline: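 Commercial Hsp90 at 30 nM was mixed with GM-FITC tracer at 5 nM and serially diluted compound. Buffer: 20 mM HEPES(K) pH 7.3, 50 mM KCl, 5 mM MgCl2, 20 mM Na2MoO4, 0.01% NP40, with fresh 0.1 mg/ml bovine gamma globulin and 2 mM DTT. Shaken 4 h at 4 °C, then FP read in mP. IC50 is the concentration displacing 50% of tracer, from triplicate wells by nonlinear least-squares fit.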

[4] = Cytotoxicity against human STO cells after 72 hrs; type: functional, cell-based; outline: as §1
NCI-H460 [5] = assay: Cytotoxicity against human NCI-H460 cells at >1 uM after 72 hrs; type: functional
[6] = target: T1, Heat shock protein HSP90 (Homo sapiens) (UniProt P07900+P08238); assay: Inhibition of Hsp90 in human A431 cells assessed as down-regulation of Akt expression after 24 hrs by Western blotting analysis; type: cell-based; conditions: A-431
Outline: (§2)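 Cells were treated 24 h with drug freshly made in DMSO and diluted in medium with 10% FBS. Where a single level was used, it was 22 nM. Lysates: cells rinsed twice in ice-cold PBS with 0.1 mM orthovanadate, then lysed in hot sample buffer. Protein was quantified by BCA, run on SDS-PAGE and blotted to nitrocellulose. Detection used HRP secondary antibodies and chemiluminescence, with actin as loading control.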

[7] = target: T1, Heat shock protein HSP90 (Homo sapiens); assay: Inhibition of Hsp90 in human A431 cells assessed as down-regulation of EGFR expression after 24 hrs by Western blotting analysis; type: cell-based; conditions: A-431; outline: as §2
[8] = target: T1, Heat shock protein HSP90 (Homo sapiens); assay: Inhibition of Hsp90 in human A431 cells assessed as up-regulation of Hsp70 in human A431 cells after 24 hrs by Western blotting analysis; type: cell-based; conditions: A-431; outline: as §2
[9] = target: T1, Heat shock protein HSP90 (Homo sapiens); assay: Inhibition of Hsp90 in human A431 cells assessed as down-regulation of survivin expression after 24 hrs by Western blotting analysis; type: cell-based; conditions: A-431; outline: as §2
[10] = target: T1, Heat shock protein HSP90 (Homo sapiens); assay: Inhibition of Hsp90 in human A431 cells assessed as down-regulation of Cdk4 expression after 24 hrs by Western blotting analysis; type: cell-based; conditions: A-431; outline: as §2
[11] = target: T1, Heat shock protein HSP90 (Homo sapiens); assay: Inhibition of Hsp90 in human A431 cells assessed as down-regulation of EGFR expression at 22 nM after 24 hrs by Western blotting analysis; type: cell-based; conditions: A-431; outline: as §2
[12] = target: T1, Heat shock protein HSP90 (Homo sapiens); assay: Inhibition of Hsp90 in human STO cells assessed as down-regulation of survivin expression at 22 nM after 24 hrs by Western blotting analysis; type: cell-based; outline: as §2
[13] = target: T1, Heat shock protein HSP90 (Homo sapiens); assay: Inhibition of Hsp90 in human A431 cells assessed as down-regulation of survivin expression at 22 nM after 24 hrs by Western blotting analysis; type: cell-based; conditions: A-431; outline: as §2
[14] = target: T1, Heat shock protein HSP90 (Homo sapiens); assay: Inhibition of Hsp90 in human A431 cells assessed as down-regulation of Cdk4 expression at 22 nM after 24 hrs by Western blotting analysis; type: cell-based; conditions: A-431; outline: as §2
[15] = target: T1, Heat shock protein HSP90 (Homo sapiens); assay: Inhibition of Hsp90 in human STO cells assessed as down-regulation of Cdk4 expression at 22 nM after 24 hrs by Western blotting analysis; type: cell-based; outline: as §2
A-431 [16] = assay: Antitumor activity against human A431 cells xenografted in athymic nude Swiss mouse assessed as tumor growth inhibition at 10 mg/kg, po qd for 4 days per week for 3 weeks; type: functional; conditions: read-out: GI
Outline: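 Female athymic Swiss nude mice, 8–10 weeks old, bearing A431 squamous carcinoma xenografts. Drug dissolved in physiologic saline and given orally at 10 mg/kg, qdx4d/week for 3 weeks. Dosing started when tumours were just palpable. Tumour growth inhibition was assessed.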

[17] = target: T1, Heat shock protein HSP90 (Homo sapiens); assay: Inhibition of Hsp90 in human A431 cells assessed as down-regulation of Raf expression at 22 nM after 24 hrs by Western blotting analysis; type: cell-based; conditions: A-431; outline: as §2
[18] = target: T1, Heat shock protein HSP90 (Homo sapiens); assay: Inhibition of Hsp90 in human STO cells assessed as down-regulation of Raf expression at 22 nM after 24 hrs by Western blotting analysis; type: cell-based; outline: as §2

SMILES | IC50 [3] | pIC50 [3] | IC50 (NCI-H460 [1]) | IC50 (A-431 [2]) | IC50 [4] | further results
COc1ccccc1-c1noc2c1C(=O)c1ccccc1C2=O | 200000 nM | 3.7 | 290 nM | 130 nM | 660 nM | –
COc1cccc2c1C(=O)c1c(-c3ccncc3)noc1C2=O | 1900 nM | 5.72 | 880 nM | 330 nM | 261 nM | –
O=C1c2ccccc2C(=O)c2c(-c3cc[n+](Cc4cnccn4)cc3)noc21.[Br-] | 680 nM | 6.17 | 17 nM | 52 nM | 220 nM | –
C[n+]1ccc(-c2noc3c2C(=O)c2ccccc2C3=O)cc1.[I-] | 630 nM | 6.2 | 330 nM | 480 nM | 1200 nM | –
O=C1c2ccncc2C(=O)c2c(-c3ccc(F)cc3)noc21 | 5600 nM | 5.25 | 183 nM | 4 nM | 4 nM | –
COc1ccc(-c2noc3c2C(=O)c2ccccc2C3=O)cc1 | 5840 nM | – | 650 nM | 350 nM | 160 nM | –
COc1cc(O)c(-c2noc3c2C(=O)c2ccccc2C3=O)cc1Cl | > 100000 nM | – | > 1000 nM | 2980 nM | 300 nM | –
O=C1c2cccc(O)c2C(=O)c2c(-c3ccncc3)noc21 | > 100000 nM | – | 880 nM | 68 nM | 103 nM | –
O=C1c2ccccc2C(=O)c2c(-c3ccccn3)noc21 | 1060 nM | 5.97 | 1000 nM | 340 nM | 20 nM | –
COc1cc(OC)c(-c2noc3c2C(=O)c2ccccc2C3=O)cc1Cl | > 100000 nM | – | 880 nM | 1400 nM | 135 nM | –
O=C1c2ccccc2C(=O)c2c(/C=C/c3ccccc3)noc21 | > 100000 nM | – | > 1000 nM | 320 nM | 120 nM | Activity (NCI-H460 [5]): 40%
O=C1c2ccccc2C(=O)c2c(-c3ccc4[nH]ccc4c3)noc21 | > 100000 nM | 5.71 | 300 nM | 320 nM | 320 nM | –
O=C1c2ccccc2C(=O)c2c(-c3ccc(F)cc3)noc21 | 200000 nM | 3.7 | 350 nM | 260 nM | 20 nM | –
CC(=O)Oc1c2ccccc2c(OC(C)=O)c2c(-c3ccc(F)cc3)noc12 | > 100000 nM | – | > 1000 nM | 690 nM | 670 nM | –
O=C1c2ccccc2C(=O)c2c(-c3ccc[n+](Cc4ccccc4)c3)noc21.[Br-] | 770 nM | 6.11 | 21 nM | 20 nM | 10 nM | –
COc1ccc(-c2noc3c(OC(C)=O)c4ccccc4c(OC(C)=O)c23)cc1 | > 100000 nM | – | > 1000 nM | 1300 nM | 1000 nM | Activity (NCI-H460 [5]): 39%
COc1ccc(-c2noc3c2C(=O)c2cnccc2C3=O)cc1 | 1600 nM | 5.61 | 446 nM | 98 nM | 92 nM | –
C=CCNC1=C2C[C@@H](C)C[C@H](OC)[C@H](O)[C@@H](C)/C=C(\C)[C@H](OC(N)=O)[C@@H](OC)/C=C\C=C(/C)C(=O)NC(=CC1=O)C2=O [TANESPIMYCIN] | 1100 nM | – | 10 nM | 69 nM | – | –
O=C1c2ccccc2C(=O)c2c(-c3cccc[n+]3Cc3ccccc3)noc21.[Br-] | 200000 nM | 3.7 | > 1000 nM | 2240 nM | 2240 nM | –
O=C1c2ccccc2C(=O)c2c(-c3cc(Cl)c(O)cc3O)noc21 | 4200 nM | 5.38 | > 1000 nM | 23000 nM | 1000 nM | –
Cl.O=C1c2ccccc2C(=O)c2c(-c3ccc(OCCN4CCOCC4)cc3)noc21 | 1200 nM | 5.92 | 866 nM | 440 nM | 1130 nM | –
O=C1c2ccccc2C(=O)c2c(-c3ccccc3)noc21 | 7850 nM | 5.11 | 120 nM | 120 nM | 20 nM | –
CC(=O)Oc1cccc2c1C(=O)c1c(-c3ccc(F)cc3)noc1C2=O | 1940 nM | – | 78 nM | 270 nM | 1050 nM | –
O=C1c2ccccc2C(=O)c2c(-c3ccc(O)cc3)noc21 | > 100000 nM | – | 510 nM | 210 nM | 460 nM | –
O=C1c2ccccc2C(=O)c2c(-c3ccccc3O)noc21 | 1550 nM | 5.81 | > 1000 nM | 3400 nM | 3400 nM | –

These reach a lower IC50 [3]. Values come first.

IC50 [3] | pIC50 [3] | SMILES | IC50 (NCI-H460 [1]) | IC50 (A-431 [2]) | IC50 [4] | further results
31 nM | 7.51 | CC(=O)Oc1cccc2c1C(=O)c1c(-c3cc[n+](Cc4ccccc4)cc3)noc1C2=O.[Br-] | > 1000 nM | 3960 nM | 3960 nM | Activity (NCI-H460 [5]): 32%
98 nM | 7.01 | O=C1c2cccc(O)c2C(=O)c2c(-c3cc[n+](Cc4ccccc4)cc3)noc21.[Br-] | 880 nM | 21600 nM | 21600 nM | –
510 nM | 6.29 | O=C1c2ccccc2C(=O)c2c(-c3ccc[n+](Cc4cnccn4)c3)noc21.[Br-] | 46 nM | 42 nM | 110 nM | –
340 nM | 6.47 | COc1cccc2c1C(=O)c1c(-c3cc[n+](Cc4ccccc4)cc3)noc1C2=O.[Br-] | 180 nM | 168 nM | 168 nM | –
120 nM | 6.92 | O=C1c2ccncc2C(=O)c2c(-c3ccncc3)noc21 | 85 nM | 8.5 nM | 60 nM | –
390 nM | 6.41 | O=C1c2ccccc2C(=O)c2c(-c3ccncc3)noc21 | 140 nM | 56 nM | 11 nM | –
540 nM | 6.27 | O=C1c2ccccc2C(=O)c2c(-c3cccnc3)noc21 | 62 nM | 43 nM | 40 nM | –
< 5 nM | 8.47 | Cl.O=C1c2ccncc2C(=O)c2c(-c3ccc(OCCN4CCOCC4)cc3)noc21 | 41 nM | 20 nM | 54 nM | inhibition [6]: Dose-dependent effect; inhibition [7]: Dose-dependent effect; inhibition [8]: Dose-dependent effect; inhibition [9]: Dose-dependent effect; inhibition [10]: Dose-dependent effect
290 nM | 6.54 | O=C1c2cccc(O)c2C(=O)c2c(-c3ccc(F)cc3)noc21 | 124 nM | 290 nM | 610 nM | –
34 nM | 7.47 | O=C1c2ccccc2C(=O)c2c(-c3cc[n+](Cc4ccccc4)cc3)noc21.[Br-] | 18 nM | 1.6 nM | 2.2 nM | inhibition [11]: Active; inhibition [12]: Active; inhibition [13]: Active; inhibition [8]: Dose-dependent effect; inhibition [14]: Active; inhibition [15]: Active; inhibition in vivo at 10 mg/kg (A-431 [16]): 50%; inhibition [17]: Active; inhibition [18]: Active
84 nM | 7.08 | CC(=O)Oc1cccc2c1C(=O)c1c(-c3ccncc3)noc1C2=O | 150 nM | 60 nM | 150 nM | –
